{
  "source": "ChEMBL document CHEMBL2062448",
  "about": "“A substituted 3,4-dihydropyrimidinone derivative (compound D22) prevents inflammation mediated neurotoxicity; role in microglial activation in BV-2 cells” (Bioorg Med Chem Lett, 2012)",
  "key": {"BV-2 [1]": {"system": "BV-2", "experiment": "Antineuroinflammatory activity in […] cells assessed as inhibition of LPS-induced nitric oxide production at 10 uM treated 30 mins before LPS challenge measured after 24 hrs by Griess reaction", "type": "functional", "procedure,_shortened": "(§1)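 BV-2 cells at 3 × 10⁴ cells/well in DMEM with 5% FBS at 37 °C, 5% CO₂. Cells were pretreated 30 min, then given LPS 100 ng/ml for 24 h. Supernatant was mixed 1:1 with Griess reagent (1% sulfanilamide, 0.1% naphthylethylenediamine in 5% phosphoric acid). Absorbance at 570 nm was read after 10 min against a sodium nitrite standard.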"}, "BV-2 [2]": {"system": "BV-2", "experiment": "Antineuroinflammatory activity in […] cells assessed as inhibition of LPS-induced nitric oxide production at 5 to 20 uM treated 30 mins before LPS challenge measured after 24 hrs by Griess reaction", "type": "functional, cell-based", "procedure,_shortened": "as §1"}, "N2a [3]": {"system": "N2a", "experiment": "Antineuroinflammatory activity in LPS-stimulated […] cells in conditioned media assessed as inhibition of Bax expression in […] cells treated 30 mins before LPS challenge measured at 5 to 20 uM after 24 hrs by Western blot analysis", "type": "functional, cell-based", "procedure,_shortened": "(§2)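 BV-2 cells pretreated with 5, 10 or 20 µM for 30 min, then LPS 100 ng/ml for 24 h. Conditioned media were collected and applied to N2a cells for 24 h. Lysates were run on 8–12% SDS-PAGE and transferred to nitrocellulose. Blots were probed 12 h with primary antibodies (cleaved caspase-3, Bax, Bcl-2), then HRP secondary 1 h at room temperature, ECL detection and densitometry. Mean ± S.E.M. of three independent experiments.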"}, "BV-2 [4]": {"system": "BV-2", "experiment": "Antineuroinflammatory activity in […] cells assessed as inhibition of LPS-induced IL-1beta production treated 30 mins before LPS challenge measured after 24 hrs by ELISA", "type": "functional, cell-based", "procedure,_shortened": "(§3)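 BV-2 cells plated at 1.5 × 10⁶ cells/well and pretreated for 30 min. Cells were then exposed to LPS 100 ng/ml for 24 h. IL-1β and TNF-α in culture medium were quantified by immunoassay kit. Mean ± S.E.M. of three independent experiments.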"}, "N2a [5]": {"system": "N2a", "experiment": "Antineuroinflammatory activity in LPS-stimulated […] cells in conditioned media assessed as inhibition of […] cell death treated 30 mins before LPS challenge measured after 24 hrs by MTT assay", "type": "functional, cell-based", "procedure,_shortened": "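BV-2 cells (DMEM, 5% FBS) pretreated with 5, 10 or 20 µM for 30 min, then LPS 100 ng/ml for 24 h. Conditioned media were transferred to N2a cells (DMEM, 10% FBS) for 24 h, and N2a viability was read by MTT. Mean ± S.E.M. of three independent experiments; one-way ANOVA with Tukey post test.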"}, "BV-2 [6]": {"system": "BV-2", "experiment": "Inhibition of LPS-induced ERK kinase phosphorylation in […] cells after 30 mins by Western blot analysis", "type": "cell-based", "procedure,_shortened": "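BV-2 cells exposed to LPS 100 ng/ml with or without 5–20 µM for 30 min. Lysates were run on 8–12% SDS-PAGE and transferred to nitrocellulose. Blots were probed 12 h for phospho-p38, -JNK or -ERK, then HRP secondary 1 h at room temperature, ECL detection and densitometry.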"}, "N2a [7]": {"system": "N2a", "experiment": "Antineuroinflammatory activity in LPS-stimulated […] cells in conditioned media assessed as inhibition of caspase-3 activation in […] cells treated 30 mins before LPS challenge measured at 5 to 20 uM after 24 hrs by Western blot analysis", "type": "functional, cell-based", "procedure,_shortened": "as §2"}, "BV-2 [8]": {"system": "BV-2", "experiment": "Cytotoxicity against LPS-induced […] cells assessed as cell viability after 24 hrs by MTT assay", "type": "cell-based", "conditions": "bv-2, 24 h", "procedure,_shortened": "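BV-2 viability measured by MTT after 30 min pretreatment with 5, 10 or 20 µM, followed by LPS 100 ng/ml for 24 h. Mean ± S.E.M. of three independent experiments.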"}, "[9]": {"system": "MAP kinase p38 (Mus musculus)", "experiment": "Inhibition of LPS-induced p38 kinase phosphorylation in mouse BV2 cells after 30 mins by Western blot analysis", "conditions": "BV-2"}, "BV-2 [10]": {"system": "BV-2", "experiment": "Antineuroinflammatory activity in […] cells assessed as inhibition of LPS-induced iNOS expression at 5 to 20 uM after 6 hrs by Western blot analysis", "type": "functional, cell-based", "procedure,_shortened": "(§4)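 BV-2 cells exposed to LPS 100 ng/ml with or without 5–20 µM for 6 h. Lysates were run on 8–12% SDS-PAGE and transferred to nitrocellulose. Blots were probed 12 h for iNOS or COX-2, then HRP secondary 1 h at room temperature, ECL detection and densitometry. Three independent experiments.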"}, "BV-2 [11]": {"system": "BV-2", "experiment": "Antineuroinflammatory activity in […] cells assessed as inhibition of LPS-induced TNFalpha production treated 30 mins before LPS challenge measured after 24 hrs by ELISA", "type": "functional, cell-based", "procedure,_shortened": "as §3"}, "BV-2 [12]": {"system": "BV-2", "experiment": "Antineuroinflammatory activity in […] cells assessed as inhibition of LPS-induced COX2 expression at 5 to 20 uM after 6 hrs by Western blot analysis", "type": "functional, cell-based", "procedure,_shortened": "as §4"}, "N2a [13]": {"system": "N2a", "experiment": "Antineuroinflammatory activity in LPS-stimulated […] cells in conditioned media assessed as recovery of Bcl-2 expression in […] cells treated 30 mins before LPS challenge measured at 5 to 20 uM after 24 hrs by Western blot analysis", "type": "functional, cell-based", "procedure,_shortened": "as §2"}, "N2a [14]": {"system": "N2a", "experiment": "Antineuroinflammatory activity in LPS-stimulated […] cells in conditioned media assessed as inhibition of DNA fragmentation in […] cells treated 30 mins before LPS challenge measured after 24 hrs by Gel electrophoresis", "type": "functional, cell-based", "procedure,_shortened": "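BV-2 cells pretreated with 5, 10 or 20 µM for 30 min, then stimulated with LPS 100 ng/ml for 24 h. Conditioned media were applied to N2a cells for 24 h. Cells were scraped and pelleted at 7500 rpm for 5 min. DNA fragmentation was resolved by gel electrophoresis alongside vehicle CM and LPS-with-vehicle CM lanes.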"}, "BV-2 [15]": {"system": "BV-2", "experiment": "Antineuroinflammatory activity in […] cells assessed as inhibition of LPS-induced PGE2 production at 5 to 20 uM treated 30 mins before LPS challenge measured after 24 hrs by competitive enzyme immunoassay", "type": "functional, cell-based", "procedure,_shortened": "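BV-2 cells plated at 1.5 × 10⁶ cells/well and pretreated with 5, 10 or 20 µM for 30 min. LPS 100 ng/ml was then added for 24 h. PGE₂ in medium was measured by competitive enzyme immunoassay kit. Mean ± S.E.M. of three independent experiments.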"}, "[16]": {"system": "c-Jun N-terminal kinase, JNK (Mus musculus)", "experiment": "Inhibition of LPS-induced JNK kinase phosphorylation in mouse BV2 cells after 30 mins by Western blot analysis", "conditions": "BV-2"}},
  "note": "Calls of active or inactive are those of the source. The calls are words filed in the database; no cut-off is given here.",
  "data": [
    {"smiles": "O=c1cc(-c2ccccc2)oc2cc(O)cc(O)c12", "values": [
      {"measurement": "inhibition", "setting": "BV-2 [1]", "value": "Active"}
    ]},
    {"smiles": "CCOC(=O)C1=C(C)NC(=O)NC1c1cc(Cl)ccc1O", "note": "(stereo not drawn)", "values": [
      {"measurement": "inhibition", "setting": "BV-2 [2]", "value": "Active"}
    ]},
    {"smiles": "CCOC(=O)C1=C(C)NC(=S)NC1c1cccc(Oc2ccccc2)c1", "note": "(stereo not drawn)", "values": [
      {"measurement": "inhibition", "setting": "N2a [3]", "value": "Active"},
      {"measurement": "inhibition", "setting": "BV-2 [4]", "value": "Dose-dependent effect"},
      {"measurement": "inhibition", "setting": "N2a [5]", "value": "Active"},
      {"measurement": "inhibition", "setting": "BV-2 [6]", "value": "Dose-dependent effect"},
      {"measurement": "inhibition", "setting": "N2a [7]", "value": "Active"},
      {"measurement": "Activity", "setting": "BV-2 [8]", "value": "Non-toxic"},
      {"measurement": "inhibition", "setting": "[9]", "value": "Dose-dependent effect"},
      {"measurement": "inhibition", "setting": "BV-2 [10]", "value": "Active"},
      {"measurement": "inhibition", "setting": "BV-2 [11]", "value": "Dose-dependent effect"},
      {"measurement": "inhibition", "setting": "BV-2 [12]", "value": "Active"},
      {"measurement": "Activity", "setting": "N2a [13]", "value": "Active"},
      {"measurement": "inhibition", "setting": "N2a [14]", "value": "Active"},
      {"measurement": "inhibition", "setting": "BV-2 [15]", "value": "Active"},
      {"measurement": "inhibition at 10 µM", "setting": "BV-2 [1]; Mus musculus, BV-2, read-out: INH", "value": 51, "unit": "%"},
      {"measurement": "inhibition", "setting": "[16]", "value": "Dose-dependent effect"}
    ]},
    {"smiles": "CCOC(=O)C1=C(C)NC(=O)NC1c1cccc(Oc2ccccc2)c1", "note": "(stereo not drawn)", "values": [
      {"measurement": "inhibition", "setting": "BV-2 [2]", "value": "Active"}
    ]}
  ]
}
